Assay results taken from paper PMC10586019 (ACS Omega, 2023).
≈ marks a conversion by molar mass, not a printed value. Where “and” joins values, the source holds several entries; their conditions need not be identical. Identical values can stand only once. Where a SMILES comes first, the peptide text is derived from it. Where no end group is shown, it is not given here. [ ]: non-standard residue; d: D form. Orn = NCCC[C@H](N)C(=O)O; Ahx = NCCCCCC(=O)O

Key:
Caco-2 = assay: MTT viability test, Caco-2 colon cancer cells; type: cell-based; conditions: Caco-2, MTT
[1] = MTT cytotoxicity, HEK-293 control cells; type: cell-based; conditions: Caco-2
Summary of the method: (§1)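 Cells are grown in RPMI-1640 with 10% FBS, seeded at 1 × 10^4 per well, and synchronized for 24 h. Medium is replaced with peptide (0–200 μg/mL) in the same medium for 2 h at 37 °C. MTT (5 mg/mL solution) is added for 4 h at 37 °C, and formazan is dissolved in DMSO for 30 min at 37 °C. Absorbance is read at 570 nm.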

HEK-293 = assay: MTT cytotoxicity, HEK-293 control cells; type: cell-based; conditions: for CC50 HEK-293: MTT, peptide 0-200 μg/mL, 2 h, 37 °C, n = 3; for Selectivity Index HEK-293/HT-29: SI = CC50/IC50
Summary of the method: as §1

[2] = MTT cytotoxicity, Vero control cells; type: cell-based; conditions: Caco-2
Summary of the method: as §1

Vero cells = assay: MTT cytotoxicity, Vero control cells; type: cell-based; conditions: for CC50 Vero: MTT, peptide 0-200 μg/mL, 2 h, 37 °C, n = 3; for Selectivity Index Vero/HT-29: SI = CC50/IC50
Summary of the method: as §1

human fibroblasts = assay: MTT cytotoxicity, fibroblasts control cells; type: cell-based; conditions: for CC50 fibroblasts: MTT, peptide 0-200 μg/mL, 2 h, 37 °C, n = 3; for Selectivity Index fibroblasts/HT-29: SI = CC50/IC50
Hemolytic activity = type: cell-based, human; conditions: Caco-2
Summary of the method: (§2)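 Erythrocytes from healthy O+ donors (EDTA blood) are spun at 500 rpm and washed 3× in 0.9% saline. Peptide (final 200 to 6.2 μg mL−1) is mixed 1:1 with 2% hematocrit suspension for 2 h at 37 °C, then spun 2500 rpm for 5 min. Supernatant A450 is read. Positive controls are distilled water and Tween 20; the negative is 0.9% saline. The readout is the concentration causing 10% hemolysis.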

erythrocytes = assay: Hemolytic activity; type: cell-based, human; conditions: SI = hemolysis10%/IC50
Summary of the method: as §2

Galleria mellonella [3] = conditions: at 33 mg/kg; cited from earlier work
[4] = MTT cytotoxicity, fibroblasts control cells; type: cell-based, human; conditions: Caco-2
Galleria mellonella [5] = assay: Galleria mellonella toxicity test; type: in vivo; conditions: 20-100 mg/Kg, 10 days, Kaplan-Meyer, n = 2
Du-145 = assay: MTT viability test, Du-145 prostate cancer cells; type: cell-based; conditions: for IC50 Du-145: peptide 0-200 μg/mL during 2 h, mean ± SE n = 3; for IC50: read-out: IC50 Du-145, peptide 0-200 μg/mL during 2 h, mean ± SE n = 3
Summary of the method: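 Du-145 cells are seeded at 1 × 10^4 per well and synchronized for 24 h. They are exposed to peptide (0–200 μg/mL) in medium for 2 h at 37 °C. MTT (5 mg/mL solution) is added for 4 h at 37 °C, DMSO solubilization runs 30 min at 37 °C, and A570 is read. Data are mean ± SE, n = 3.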

Row | Compound | decrease of IC50 in Caco-2 cells compared to the parent peptide RWQWRWQWR (Caco-2) | selectivity ratio [1] | CC50 HEK-293 (HEK-293) | Selectivity Index HEK-293/HT-29 (HEK-293) | selectivity ratio [2] | CC50 Vero (Vero cells) | Selectivity Index Vero/HT-29 (Vero cells) | CC50 fibroblasts (human fibroblasts) | Selectivity Index fibroblasts/HT-29 (human fibroblasts) | selectivity ratio (Hemolytic activity) | Selectivity Index erythrocytes/HT-29 (erythrocytes) | mortality in Galleria (previous study) (Galleria mellonella [3]) [%] | fold increase in potency against Caco-2 versus parent peptide (Caco-2) [fold] | selectivity ratio [4] | toxicity (Galleria mellonella [5]) | IC50 Du-145 (Du-145) [µg/mL] | IC50 (Du-145) [µM]
1 | N=C(N)NCCC[C@H](NC(=O)[C@H](Cc1c[nH]c2ccccc12)NC(=O)[C@H](CCC(N)=O)NC(=O)[C@H](Cc1c[nH]c2ccccc12)NC(=O)[C@H](CCCNC(=N)N)NC(=O)[C@H](Cc1c[nH]c2ccccc12)NC(=O)[C@H](CCC(N)=O)NC(=O)[C@H](Cc1c[nH]c2ccccc12)NC(=O)[C@H](CCCNC(=N)N)NC(=O)CCCCCN)C(N)=O [Ahx-[Pal]] (H-[Ahx]RWQWRWQWR-NH2) | approx. 50% | 2.2 | 86 μM and 132 μg/mL | 0.7 | 1 | 40 μM and 64 μg/mL | 0.3 | 98 μM and 157 μg/mL | 0.8 | > 3.1 | >1.1 | – | – | – | – | – | –
2 | N.N.[Cl][Pt][Cl] [cisplatin] | – | – | – | – | – | – | – | – | – | – | – | 60 | – | – | – | – | –
3 | N=C(N)NCCC[C@H](NC(=O)[C@H](Cc1c[nH]c2ccccc12)NC(=O)[C@H](CCC(N)=O)NC(=O)[C@H](Cc1c[nH]c2ccccc12)NC(=O)[C@@H](N)CCCNC(=N)N)C(=O)N[C@@H](Cc1c[nH]c2ccccc12)C(=O)N[C@@H](CCC(N)=O)C(=O)N[C@@H](Cc1c[nH]c2ccccc12)C(=O)N[C@@H](CCCN)C(N)=O [^9[Orn] [Pal]] (H-RWQWRWQW[Orn]-NH2) | approx. 50% | 1.3 | 51 μM and 74 μg/mL | 0.5 | 1.2 | 46 μM and 67 μg/mL | 0.4 | 55 μM and 79 μg/mL | 0.5 | > 3.4 | >1.3 | – | 2 | 1.4 | did not show any significant toxicity | 89 (≈ 61.6 µM) | 62
4 | RWQWRWQWR-NH2 [[Pal]] | – | 0.8 | 68 μM and 101 μg/mL | 0.7 | 0.2 | 21 μM and 31 μg/mL | – | > 134 μM and > 200 μg/mL | – | 1.6 | 1.3 | – | – | – | – | 60 | 40
